The values that follow come from ChEMBL document CHEMBL2146455, “Structure-activity studies on the spiroketal moiety of a simplified analogue of debromoaplysiatoxin with antiproliferative activity” (J Med Chem, 2012).

As a reminder, the logP is a log measure of how a compound divides between an organic and an aqueous phase. Lower therefore signals a more hydrophilic compound. The Ki is the equilibrium dissociation constant of an inhibitor or competing ligand from its target. The low end stands for higher affinity, the high end for lower affinity. A word on the GI50: it is the concentration at which growth is held to half of that of the control.

The nature of series [1]: n-Octanol-water partition coefficient, log P of the compound by HPLC analysis. Format: physicochemical.
Series [2] deals with Raji. Briefly: Tumor promoting activity in human Raji cells assessed as induction of EBV-early antigen activation after 48 hrs by FITC staining based indirect immunofluorescence assay. Format: cell-based. The method, boiled down:
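Raji cells (5 × 10⁵/mL) were grown in RPMI 1640 with 10% FBS at 37 °C and 5% CO₂, with 4 mM sodium n-butyrate as synergist. Compounds were tested at 10, 100 or 1000 nM final, with DMSO at 0.4% final, for 48 h. Cell smears were stained by indirect immunofluorescence using NPC patient serum and FITC anti-human IgG. At least 500 cells were counted and the percentage of EA-positive cells recorded.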

Series [3] deals with Protein kinase C alpha type (Homo sapiens, UniProt P17252). Briefly: Inhibition of [3H]PDBu binding to PKCalpha C1A domain. Put shortly:
(§1)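 Displacement of [³H]PDBu (20 nM) from synthetic PKC C1 peptides (10−20 nM; about 3 nM properly folded) in 50 mM Tris-maleate, pH 7.4 at 4 °C. Buffer held 50 μg/mL phosphatidylserine and 3 mg/mL bovine γ-globulin, with inhibitor at various concentrations. IC₅₀ taken from 50% loss of specific binding by probit; Ki by the Sharkey–Blumberg method.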

Another series deals with LOX IMVI. Briefly: Growth inhibition of human LOXIMVI cells after 48 hrs by sulforhodamine B assay. Format: functional. The method, boiled down: (§2)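 Cell line from a 39-line human cancer panel, grown in RPMI 1640 with 5% FBS and attached overnight. Exposed 48 h to drug at 10⁻⁸ to 10⁻⁴ M (tenfold steps). Sulforhodamine B read at 525 nm against control and time-0 wells. % growth = 100[(T − T₀)/(C − T₀)] from duplicate points; GI₅₀ is the level giving 50.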
In general terms: The SRB assay estimates cell density from bound dye.

The subject of the next series is MDA-MB-231. Briefly: Growth inhibition of human MDA-MB-231 cells after 48 hrs by sulforhodamine B assay. Format: functional. To be noted: MDA-MB-231, 48 h. Put shortly: as §2
A short description of series [4]: Growth inhibition of human HBC4 cells after 48 hrs by sulforhodamine B assay. Format: functional. The settings on record: HBC4, 48 h. Put shortly:
as §2

Series [5] concerns the target T1, Protein kinase C epsilon type (Homo sapiens, UniProt Q02156).
T1 sequence (Q02156 whole entry): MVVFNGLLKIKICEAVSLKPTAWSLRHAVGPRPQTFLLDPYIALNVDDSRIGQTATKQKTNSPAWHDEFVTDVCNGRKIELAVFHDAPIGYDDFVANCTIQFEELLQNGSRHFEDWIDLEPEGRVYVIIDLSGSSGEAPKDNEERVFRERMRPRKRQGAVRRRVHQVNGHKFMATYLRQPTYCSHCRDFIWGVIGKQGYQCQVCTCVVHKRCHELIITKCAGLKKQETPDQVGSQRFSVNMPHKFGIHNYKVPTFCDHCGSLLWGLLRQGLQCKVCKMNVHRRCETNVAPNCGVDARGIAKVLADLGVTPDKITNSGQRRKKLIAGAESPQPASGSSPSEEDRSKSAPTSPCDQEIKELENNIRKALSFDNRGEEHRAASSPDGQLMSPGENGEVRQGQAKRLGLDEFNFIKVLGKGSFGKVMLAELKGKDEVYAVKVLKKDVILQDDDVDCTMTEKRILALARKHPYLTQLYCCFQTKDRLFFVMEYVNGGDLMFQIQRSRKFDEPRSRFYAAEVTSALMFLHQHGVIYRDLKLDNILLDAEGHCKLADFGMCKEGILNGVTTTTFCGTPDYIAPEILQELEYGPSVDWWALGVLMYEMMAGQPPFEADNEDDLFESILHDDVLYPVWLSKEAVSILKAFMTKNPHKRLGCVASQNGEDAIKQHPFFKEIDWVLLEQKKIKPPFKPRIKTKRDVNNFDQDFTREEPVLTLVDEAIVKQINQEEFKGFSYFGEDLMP
Briefly: Inhibition of [3H]PDBu binding to PKCepsilon C1B domain. The method, boiled down:
as §1

The target in series [6] is Protein kinase C theta type (Homo sapiens, UniProt Q04759). The series is described as follows: Inhibition of [3H]PDBu binding to PKCtheta C1B domain. The method, boiled down: as §1
For a further series, the system named is A549. Briefly: Growth inhibition of human A549 cells after 48 hrs by sulforhodamine B assay. Format: functional. To be noted: A549, 48 h. Put shortly:
as §2

Series [7] deals with Protein kinase C eta type (Homo sapiens, UniProt P24723). The series is described as follows: Inhibition of [3H]PDBu binding to PKCeta C1B domain. The method, boiled down: as §1
Series [8] concerns the target Protein kinase C gamma type (Homo sapiens, UniProt P05129). Briefly: Inhibition of [3H]PDBu binding to PKCgamma C1A domain. Put shortly: as §1
The test system of series [9] is Raji. The series is described as follows: Tumor promoting activity in human Raji cells assessed as induction of EBV-early antigen activation at 1 uM after 48 hrs by FITC staining based indirect immunofluorescence assay. Format: cell-based. Put shortly: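 Raji B-lymphoblastoid cells (5 × 10⁵/mL) held 48 h at 37 °C, 5% CO₂, in RPMI 1640 with 10% FBS. Medium contained 4 mM sodium n-butyrate and compound at 10, 100 or 1000 nM final, with 0.4% DMSO final. Smears stained by indirect immunofluorescence using NPC patient serum and FITC anti-human IgG. At least 500 cells counted; result given as % EA-positive.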

The subject of the next series is SNB-78. Briefly: Growth inhibition of human SNB-78 cells after 48 hrs by sulforhodamine B assay. Format: functional. To be noted: SNB-78, 48 h. Put shortly:
as §2

For series [10], the target named is Protein kinase C delta type (Homo sapiens, UniProt Q05655). The series is described as follows: Inhibition of [3H]PDBu binding to PKCdelta C1B domain. The method, boiled down: as §1
Series [11] has as its target Protein kinase C beta type (Homo sapiens, UniProt P05771). The series is described as follows: Inhibition of [3H]PDBu binding to PKCbeta C1A domain. Put shortly: as §1
The next series deals with NCI-H460. The series is described as follows: Growth inhibition of human NCI-H460 cells after 48 hrs by sulforhodamine B assay. Format: functional. To be noted: NCI-H460, 48 h. Put shortly: as §2
Another series relates to St-4. The series is described as follows: Growth inhibition of human St-4 cells after 48 hrs by sulforhodamine B assay. Format: functional. To be noted: St-4, 48 h. The method, boiled down: as §2
Another series has as its system HCC 2998. The series is described as follows: Growth inhibition of human HCC2998 cells after 48 hrs by sulforhodamine B assay. The settings on record: HCC 2998, 48 h. Format: functional. The method, boiled down:
as §2

Series [12] relates to Mus musculus. Briefly: Tumor promoting activity in ICR mouse assessed as effect on DMBA-mediated skin carcinogenesis at 8.5 nmol administered 1 week after DMBA challenge twice weekly measured after 20 weeks by two-stage carcinogenesis test. Format: organism-based. The settings on record: in vivo, 3360 h. The method, boiled down: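 Two-stage skin carcinogenesis in ICR mice, with 10 mice per group. The back skin was initiated with a single 390 nmol DMBA dose, then treated with the test compound. The control group received DMBA plus 1.7 nmol TPA. Read-outs were percentage of tumor-bearing mice and papillomas per mouse, compared by Fisher's exact test and Welch's t-test (p < 0.05).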

Series [13] deals with Mus musculus. Briefly: Tumor promoting activity in ICR mouse assessed as effect on DMBA-mediated skin carcinogenesis at 1.7 nmol administered 1 week after DMBA challenge twice weekly measured by two-stage carcinogenesis test. Format: organism-based. The settings on record: in vivo, 168 h. Put shortly:
(§3)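 Two-stage mouse skin model in ICR mice, 10 per group. Back skin initiated with a single 390 nmol dose of DMBA, then promoted with 1.7 nmol of test compound; TPA served as control. Scored as tumor-bearing mice (%), compared by Fisher's exact test, and papillomas per mouse, compared by Welch's t-test; p < 0.05.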

Series [14] relates to Mus musculus. The series is described as follows: Tumor promoting activity in ICR mouse assessed as effect on DMBA-mediated skin carcinogenesis at 1.7 nmol administered 1 week after DMBA challenge twice weekly measured after 6 weeks by two-stage carcinogenesis test. To be noted: in vivo, 1008 h. Format: organism-based. The method, boiled down:
as §3

The subject of series [15] is Mus musculus. The series is described as follows: Tumor promoting activity in ICR mouse assessed as effect on DMBA-mediated skin carcinogenesis at 1.7 nmol administered 1 week after DMBA challenge twice weekly measured after 11 weeks by two-stage carcinogenesis test. Format: organism-based. To be noted: in vivo, 1848 h. Put shortly: as §3
In series [16] the test system is Mus musculus. Briefly: Tumor promoting activity in DMBA treated ICR mouse assessed as number of papillomas at 1.7 nmol administered 1 week after DMBA challenge twice weekly measured after 20 weeks by two-stage carcinogenesis test. Format: organism-based. To be noted: in vivo, 3360 h. The method, boiled down: as §3

Protein kinase C beta type, sequence (P05771 whole entry, the tested form may be a part): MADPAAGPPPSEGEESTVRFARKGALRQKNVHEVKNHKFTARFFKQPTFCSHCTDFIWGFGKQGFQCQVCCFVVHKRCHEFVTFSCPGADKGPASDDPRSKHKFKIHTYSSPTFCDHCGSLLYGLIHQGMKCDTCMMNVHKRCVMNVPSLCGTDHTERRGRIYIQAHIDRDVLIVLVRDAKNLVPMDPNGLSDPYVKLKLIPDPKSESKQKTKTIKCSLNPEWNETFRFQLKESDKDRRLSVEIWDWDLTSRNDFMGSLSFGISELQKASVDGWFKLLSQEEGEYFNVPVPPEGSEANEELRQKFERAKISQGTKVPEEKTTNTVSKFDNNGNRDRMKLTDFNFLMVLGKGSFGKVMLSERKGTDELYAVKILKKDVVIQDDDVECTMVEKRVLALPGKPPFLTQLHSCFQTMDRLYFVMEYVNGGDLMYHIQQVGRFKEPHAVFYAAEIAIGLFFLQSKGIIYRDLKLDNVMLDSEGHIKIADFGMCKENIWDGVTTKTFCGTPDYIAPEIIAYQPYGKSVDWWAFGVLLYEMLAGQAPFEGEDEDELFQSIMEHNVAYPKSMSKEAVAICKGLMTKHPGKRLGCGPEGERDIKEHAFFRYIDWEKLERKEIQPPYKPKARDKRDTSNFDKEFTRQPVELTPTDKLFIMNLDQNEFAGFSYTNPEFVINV
Protein kinase C theta type, sequence (Q04759 whole entry, the tested form may be a part): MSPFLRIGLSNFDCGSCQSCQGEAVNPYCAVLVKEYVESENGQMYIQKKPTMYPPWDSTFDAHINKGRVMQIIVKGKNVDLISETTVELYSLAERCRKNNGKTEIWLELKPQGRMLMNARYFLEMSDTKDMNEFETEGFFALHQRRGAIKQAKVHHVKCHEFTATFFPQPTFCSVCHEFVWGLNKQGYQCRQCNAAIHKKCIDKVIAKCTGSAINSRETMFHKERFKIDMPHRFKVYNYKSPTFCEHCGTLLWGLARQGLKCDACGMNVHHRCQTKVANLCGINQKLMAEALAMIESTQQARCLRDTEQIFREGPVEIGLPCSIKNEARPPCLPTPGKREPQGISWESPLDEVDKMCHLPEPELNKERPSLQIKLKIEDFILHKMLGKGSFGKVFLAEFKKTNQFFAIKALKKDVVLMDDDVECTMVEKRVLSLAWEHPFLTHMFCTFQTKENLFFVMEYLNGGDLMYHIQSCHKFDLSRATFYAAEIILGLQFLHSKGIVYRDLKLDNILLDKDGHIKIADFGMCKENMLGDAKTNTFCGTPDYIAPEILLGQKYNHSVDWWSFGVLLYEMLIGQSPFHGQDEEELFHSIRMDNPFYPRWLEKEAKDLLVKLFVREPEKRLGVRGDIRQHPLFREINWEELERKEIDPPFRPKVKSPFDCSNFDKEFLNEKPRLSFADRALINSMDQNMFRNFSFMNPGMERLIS
Protein kinase C eta type, sequence (P24723 whole entry, the tested form may be a part): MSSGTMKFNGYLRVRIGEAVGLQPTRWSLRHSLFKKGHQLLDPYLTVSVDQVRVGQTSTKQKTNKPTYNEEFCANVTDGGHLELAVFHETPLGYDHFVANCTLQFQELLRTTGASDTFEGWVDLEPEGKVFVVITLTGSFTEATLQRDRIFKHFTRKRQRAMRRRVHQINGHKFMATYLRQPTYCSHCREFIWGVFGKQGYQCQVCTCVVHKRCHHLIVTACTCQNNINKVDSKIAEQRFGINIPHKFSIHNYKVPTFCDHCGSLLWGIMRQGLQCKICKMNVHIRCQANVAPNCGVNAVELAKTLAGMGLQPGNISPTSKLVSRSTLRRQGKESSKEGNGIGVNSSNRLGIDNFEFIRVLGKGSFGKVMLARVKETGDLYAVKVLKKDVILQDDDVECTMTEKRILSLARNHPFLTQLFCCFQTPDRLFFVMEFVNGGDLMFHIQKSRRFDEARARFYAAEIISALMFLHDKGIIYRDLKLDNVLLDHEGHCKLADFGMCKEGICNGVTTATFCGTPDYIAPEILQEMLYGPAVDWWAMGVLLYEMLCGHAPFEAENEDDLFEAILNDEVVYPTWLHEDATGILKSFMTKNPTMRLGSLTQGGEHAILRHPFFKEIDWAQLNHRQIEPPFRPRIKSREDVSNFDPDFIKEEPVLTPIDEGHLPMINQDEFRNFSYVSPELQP
Protein kinase C delta type, sequence (Q05655 whole entry, the tested form may be a part): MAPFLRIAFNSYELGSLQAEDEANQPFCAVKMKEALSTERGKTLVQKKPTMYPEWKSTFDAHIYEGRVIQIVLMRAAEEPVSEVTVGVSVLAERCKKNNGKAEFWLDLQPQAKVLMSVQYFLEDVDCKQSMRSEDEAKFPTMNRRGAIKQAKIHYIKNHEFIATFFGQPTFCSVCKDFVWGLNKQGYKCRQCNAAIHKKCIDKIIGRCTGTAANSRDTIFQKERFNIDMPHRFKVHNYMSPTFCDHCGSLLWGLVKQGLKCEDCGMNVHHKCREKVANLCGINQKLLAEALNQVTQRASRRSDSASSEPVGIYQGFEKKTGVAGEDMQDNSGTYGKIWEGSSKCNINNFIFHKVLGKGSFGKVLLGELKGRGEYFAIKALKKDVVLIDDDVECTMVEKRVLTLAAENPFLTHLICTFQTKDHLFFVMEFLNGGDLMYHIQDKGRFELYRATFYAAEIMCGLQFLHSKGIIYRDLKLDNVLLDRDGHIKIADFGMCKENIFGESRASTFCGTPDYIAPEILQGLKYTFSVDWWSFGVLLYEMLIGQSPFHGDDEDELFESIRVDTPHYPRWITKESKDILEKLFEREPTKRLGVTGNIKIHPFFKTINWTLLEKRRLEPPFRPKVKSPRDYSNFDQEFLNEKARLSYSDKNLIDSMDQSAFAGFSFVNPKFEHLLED

In [1], `CC1(C)CC[C@@H]2CC(=O)O[C@@H](CO)CC(=O)O[C@@H]3C[C@@H](CCCCc4cccc(O)c4)O[C@@]1(C3)O2` registered a logP of 3.3. In addition, the Activity entry in the series with Raji [2] was “Toxic”.

Turning to `C[C@@H]1CC(C)(C)[C@@]23C[C@@H](C[C@@H](CCCCc4cccc(O)c4)O2)OC(=O)C[C@H](CO)OC(=O)C[C@@H]1O3`, the Ki in series [3] amounted to 15 nM; in series [5], 17 nM; in [6] it was 2.9 nM; in series [7], 5.9 nM; in series [8] it was 12 nM; in [10] it was 3.3 nM. This compound also had a Ki in [11] of 15 nM. Besides, the GI50 in the series with LOX IMVI was 4170 nM; with MDA-MB-231 it was 1550 nM; in series [4], 275 nM; in the series with A549, 7410 nM; in the series with SNB-78, 17400 nM; in the series with NCI-H460, 1260 nM. Also, the results for the GI50 in the series with St-4 and in the series on HCC 2998 were 6030 nM and 4070 nM, respectively. Moreover, the logP in [1] was 3.7. Also, in the series on Raji [9], the Activity is less than 10%.

As for `C[C@H]1[C@@H]2C[C@@]3(O[C@H](CCC3(C)C)CC(=O)O[C@@H](CO)CC(=O)O2)O[C@@H]1CCCCc1cccc(O)c1`, the inhibition constant (Ki) in series [3] was found to be 4.7 nM; in [5] it was 2 nM; in series [6] it was 0.54 nM; in series [7], 0.45 nM; in series [8], 5.5 nM; in series [10], 0.46 nM. This compound displayed a Ki in series [11] of 12 nM. In addition, the 50% growth inhibitory concentration (GI50) is 617 nM in the series with LOX IMVI; 126 nM in the series with MDA-MB-231; 33.1 nM in series [4]; 977 nM in the series on A549; 891 nM in the series with SNB-78; 85.1 nM in the series with NCI-H460. Besides, the GI50 was 575 nM in the series with St-4 and 339 nM with HCC 2998. Further, the values for the Activity result in the series on Mus musculus [12] and with Raji [9] were “Non-toxic” and less than 10%, respectively. For the same compound, the logP in [1] is 3.6.

In the case of `CO[C@@H](CC[C@H](C)[C@H]1O[C@@]23C[C@H](OC(=O)C[C@H]([C@@H](C)O)OC(=O)C[C@](O)(O2)[C@H](C)CC3(C)C)[C@@H]1C)c1cccc(O)c1` [DEBROMOAPLYSIATOXIN], the Ki in series [3] is 0.26 nM; in series [5] it was 0.63 nM; in series [6], 0.11 nM; in [7], 0.11 nM; in series [8], 0.38 nM; in series [10] it was 0.2 nM. The affinity in [11] corresponds to a Ki of 0.17 nM. The 50% growth inhibitory concentration (GI50) was 2040 nM in the series on LOX IMVI; 933 nM with MDA-MB-231; 339 nM in series [4]; 1150 nM with A549; 15800 nM in the series on SNB-78; 347 nM in the series with NCI-H460. Further, the 50% growth inhibitory concentration (GI50) with St-4 is 363 nM; in the series on HCC 2998, 813 nM. In series [1], the logP stood at 4.4. The Activity result in the series with Raji [9] and in the series with Mus musculus [13] was “Toxic” each time.

As for `CCCCCCCCCCCCCC(=O)O[C@@H]1[C@@H](C)[C@@]2(O)[C@@H](C=C(CO)C[C@]3(O)C(=O)C(C)=C[C@@H]23)[C@@H]2C(C)(C)[C@]12OC(C)=O` [PHORBOL MYRISTATE ACETATE], the Activity result in the series with Mus musculus [14] is “Toxic”; with Mus musculus [15], 100%; in the series with Raji [9] it was “Toxic”; with Mus musculus [16], “Toxic”.
